Measurements taken from ChEMBL document CHEMBL4229344 (Eur J Med Chem, 2018).
The source made the active and inactive calls. The rule behind the calls is not given here.

What was measured:
[1] = target: Calcium/calmodulin-dependent protein kinase type 1G (Homo sapiens) (UniProt Q96NX5); test: Binding affinity to wild-type human partial length CAMK1G (M1 to A342 residues) expressed in bacterial expression system assessed as residual binding level at 1 uM by Kinomescan method relative to control
[2] = target: Mitogen-activated protein kinase kinase kinase 14 (Homo sapiens) (UniProt Q99558); test: Binding affinity to wild-type human partial length NIK (L318 to P947 residues) expressed in mammalian expression system assessed as residual binding level at 1 uM by Kinomescan method relative to control
Procedure, shortened: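 KINOMEscan competition binding against a panel of 468 purified kinases/mutants, compound tested at 1 μM; readout is relative binding activity versus control.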

[3] = target: Vascular endothelial growth factor receptor 1 (Homo sapiens) (UniProt P17948); test: Binding affinity to wild-type human partial length FLT1 (R781 to F1239 residues) expressed in bacterial expression system assessed as residual binding level at 1 uM by Kinomescan method relative to control
Procedure, shortened: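 Kinome-wide competition binding screen against a panel of 468 purified kinases/mutants, with the test compound at a single concentration of 1 μM. Read-out is the relative binding activity of each kinase in the presence of compound.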

Homo sapiens = species on record: Homo sapiens; test: Selectivity index, ratio of GI50 for TEL-fused PDGFRbeta (unknown origin) expressed in mouse BA/F3 cells to GI50 for TEL-fused PDGFRalpha (unknown origin) expressed in mouse BA/F3 cells; assay type: cell-based
Procedure, shortened: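 Parental BaF3 or IL-3-independent TEL-kinase BaF3 lines, made by retroviral infection and puromycin selection, grown in RPMI 1640 with 10% FBS. Cells seeded at 1–3 × 10^4 cells/mL with serial compound concentrations for 72 h. Viability read by CellTiter-Glo luminescence or CCK-8 absorbance at 450/655 nm and normalised to DMSO. GI50 obtained by triplicate testing with linear regression. Selectivity is the ratio of the two GI50 values.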

[4] = target: Activated CDC42 kinase 1 (Homo sapiens) (UniProt Q07912); test: Binding affinity to wild-type human partial length TNK2 (S159 to D474 residues) expressed in bacterial expression system assessed as residual binding level at 1 uM by Kinomescan method relative to control
[5] = target: Platelet-derived growth factor receptor beta (Homo sapiens, UniProt P09619); test: Inhibition of PDGFRbeta (unknown origin) using poly(4:1 Glu,Tyr) peptide as substrate preincubated for 1 hr followed by addition of ATP and measured after 30 mins by ADP-Glo bioluminescence assay
[6] = system: Receptor-type tyrosine-protein kinase FLT3 (Homo sapiens), P36888 [D835Y]; test: Binding affinity to human partial length FLT3 D835Y mutant (Q580 to Y969 residues) expressed in bacterial expression system assessed as residual binding level at 1 uM by Kinomescan method relative to control
Procedure, shortened: (§1)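 Kinome-wide single-concentration binding screen (KINOMEscan) at 1 μM against a panel of 468 purified kinases and mutants. Read-out is relative binding of each kinase compared with control. Selectivity across the panel was summarised as an S(10) score.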

[7] = target: Dual specificity mitogen-activated protein kinase kinase 2 (Homo sapiens) (UniProt P36507); test: Binding affinity to wild-type human full length MEK2 (M1 to V400 residues) expressed in mammalian expression system assessed as residual binding level at 1 uM by Kinomescan method relative to control
Procedure, shortened: (§2)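 Single-concentration KINOMEscan (DiscoverX) binding screen at 1 μM against a panel of 468 purified kinases and mutants. The read-out is binding relative to control.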

[8] = system: ALK tyrosine kinase receptor (Homo sapiens), Q9UM73 [C1156Y]; test: Binding affinity to wild-type human partial length ALK C1156Y mutant (I1088 to E1409 residues) expressed in mammalian expression system assessed as residual binding level at 1 uM by Kinomescan method relative to control; procedure, shortened: as §2
[9] = target: Serine/threonine-protein kinase SIK2 (Homo sapiens) (UniProt Q9H0K1); test: Binding affinity to wild-type human full length SIK2 (M1 to N926 residues) expressed in bacterial expression system assessed as residual binding level at 1 uM by Kinomescan method relative to control
Serine/threonine-protein kinase SIK2 (Homo sapiens), sequence (Q9H0K1 whole entry, looked up, the tested form may be a part): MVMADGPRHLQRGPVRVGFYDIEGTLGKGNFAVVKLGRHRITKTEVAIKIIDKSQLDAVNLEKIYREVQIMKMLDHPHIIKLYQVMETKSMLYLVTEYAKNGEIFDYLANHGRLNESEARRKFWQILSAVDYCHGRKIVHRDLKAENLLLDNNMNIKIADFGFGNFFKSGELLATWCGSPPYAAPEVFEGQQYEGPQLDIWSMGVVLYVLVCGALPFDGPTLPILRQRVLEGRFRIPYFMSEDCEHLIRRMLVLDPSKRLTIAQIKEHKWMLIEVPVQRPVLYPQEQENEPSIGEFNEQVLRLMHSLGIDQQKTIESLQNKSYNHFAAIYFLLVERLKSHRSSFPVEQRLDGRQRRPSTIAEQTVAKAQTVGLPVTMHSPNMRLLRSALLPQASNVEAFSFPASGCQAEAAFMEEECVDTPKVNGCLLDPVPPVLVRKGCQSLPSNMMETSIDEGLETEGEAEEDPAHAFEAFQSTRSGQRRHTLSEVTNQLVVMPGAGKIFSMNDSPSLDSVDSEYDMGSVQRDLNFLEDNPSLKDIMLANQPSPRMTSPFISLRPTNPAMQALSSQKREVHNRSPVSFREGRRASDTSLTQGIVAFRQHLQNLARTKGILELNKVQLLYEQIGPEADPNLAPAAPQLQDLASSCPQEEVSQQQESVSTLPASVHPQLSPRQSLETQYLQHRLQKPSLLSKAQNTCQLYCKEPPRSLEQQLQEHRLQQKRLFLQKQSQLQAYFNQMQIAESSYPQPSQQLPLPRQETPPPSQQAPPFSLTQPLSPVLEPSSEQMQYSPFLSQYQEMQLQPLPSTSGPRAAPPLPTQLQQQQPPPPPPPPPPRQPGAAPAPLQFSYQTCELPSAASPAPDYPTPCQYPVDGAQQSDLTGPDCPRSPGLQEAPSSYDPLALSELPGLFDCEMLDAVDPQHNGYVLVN
Procedure, shortened: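 KINOMEscan competition binding against 468 purified kinases/mutants, test compound at 1 µM; residual binding relative to control.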

[10] = target: Ribosomal protein S6 kinase alpha-5 (Homo sapiens) (UniProt O75582); test: Binding affinity to wild-type human partial length N-terminal RPS6KA5 kinase domain 1 expressed in bacterial expression system assessed as residual binding level at 1 uM by Kinomescan method relative to control
[11] = target: Tyrosine-protein kinase BTK (Homo sapiens) (UniProt Q06187); test: Binding affinity to wild-type human full length BTK (M1 to S659 residues) expressed in mammalian expression system assessed as residual binding level at 1 uM by Kinomescan method relative to control
Procedure, shortened: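 Single-concentration (1 μM) competition-binding screen run by KINOMEscan against a panel of 468 purified kinases and mutants. The read-out is the relative binding activity of the test compound to each kinase.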

[12] = target: Testis-specific serine/threonine-protein kinase 1 (Homo sapiens) (UniProt Q9BXA7); test: Binding affinity to wild-type human full length TSSK1B (M1 to Q367 residues) expressed in bacterial expression system assessed as residual binding level at 1 uM by Kinomescan method relative to control; procedure, shortened: as §2
[13] = system: Receptor-type tyrosine-protein kinase FLT3 (Homo sapiens), P36888 [D835H]; test: Binding affinity to human partial length FLT3 D835H mutant (V592 to Y969 residues) expressed in bacterial expression system assessed as residual binding level at 1 uM by Kinomescan method relative to control; procedure, shortened: as §1
[14] = target: Serine/threonine-protein kinase SBK1 (Homo sapiens) (UniProt Q52WX2); test: Binding affinity to wild-type human partial length SBK1 (P23 to P348 residues) expressed in mammalian expression system assessed as residual binding level at 1 uM by Kinomescan method relative to control
[15] = target: Serine/threonine-protein kinase MRCK beta (Homo sapiens) (UniProt Q9Y5S2); test: Binding affinity to wild-type human partial length MRCKB (L56 to S417 residues) expressed in bacterial expression system assessed as residual binding level at 1 uM by Kinomescan method relative to control
Serine/threonine-protein kinase MRCK beta (Homo sapiens), sequence (Q9Y5S2 whole entry, the tested form may be a part): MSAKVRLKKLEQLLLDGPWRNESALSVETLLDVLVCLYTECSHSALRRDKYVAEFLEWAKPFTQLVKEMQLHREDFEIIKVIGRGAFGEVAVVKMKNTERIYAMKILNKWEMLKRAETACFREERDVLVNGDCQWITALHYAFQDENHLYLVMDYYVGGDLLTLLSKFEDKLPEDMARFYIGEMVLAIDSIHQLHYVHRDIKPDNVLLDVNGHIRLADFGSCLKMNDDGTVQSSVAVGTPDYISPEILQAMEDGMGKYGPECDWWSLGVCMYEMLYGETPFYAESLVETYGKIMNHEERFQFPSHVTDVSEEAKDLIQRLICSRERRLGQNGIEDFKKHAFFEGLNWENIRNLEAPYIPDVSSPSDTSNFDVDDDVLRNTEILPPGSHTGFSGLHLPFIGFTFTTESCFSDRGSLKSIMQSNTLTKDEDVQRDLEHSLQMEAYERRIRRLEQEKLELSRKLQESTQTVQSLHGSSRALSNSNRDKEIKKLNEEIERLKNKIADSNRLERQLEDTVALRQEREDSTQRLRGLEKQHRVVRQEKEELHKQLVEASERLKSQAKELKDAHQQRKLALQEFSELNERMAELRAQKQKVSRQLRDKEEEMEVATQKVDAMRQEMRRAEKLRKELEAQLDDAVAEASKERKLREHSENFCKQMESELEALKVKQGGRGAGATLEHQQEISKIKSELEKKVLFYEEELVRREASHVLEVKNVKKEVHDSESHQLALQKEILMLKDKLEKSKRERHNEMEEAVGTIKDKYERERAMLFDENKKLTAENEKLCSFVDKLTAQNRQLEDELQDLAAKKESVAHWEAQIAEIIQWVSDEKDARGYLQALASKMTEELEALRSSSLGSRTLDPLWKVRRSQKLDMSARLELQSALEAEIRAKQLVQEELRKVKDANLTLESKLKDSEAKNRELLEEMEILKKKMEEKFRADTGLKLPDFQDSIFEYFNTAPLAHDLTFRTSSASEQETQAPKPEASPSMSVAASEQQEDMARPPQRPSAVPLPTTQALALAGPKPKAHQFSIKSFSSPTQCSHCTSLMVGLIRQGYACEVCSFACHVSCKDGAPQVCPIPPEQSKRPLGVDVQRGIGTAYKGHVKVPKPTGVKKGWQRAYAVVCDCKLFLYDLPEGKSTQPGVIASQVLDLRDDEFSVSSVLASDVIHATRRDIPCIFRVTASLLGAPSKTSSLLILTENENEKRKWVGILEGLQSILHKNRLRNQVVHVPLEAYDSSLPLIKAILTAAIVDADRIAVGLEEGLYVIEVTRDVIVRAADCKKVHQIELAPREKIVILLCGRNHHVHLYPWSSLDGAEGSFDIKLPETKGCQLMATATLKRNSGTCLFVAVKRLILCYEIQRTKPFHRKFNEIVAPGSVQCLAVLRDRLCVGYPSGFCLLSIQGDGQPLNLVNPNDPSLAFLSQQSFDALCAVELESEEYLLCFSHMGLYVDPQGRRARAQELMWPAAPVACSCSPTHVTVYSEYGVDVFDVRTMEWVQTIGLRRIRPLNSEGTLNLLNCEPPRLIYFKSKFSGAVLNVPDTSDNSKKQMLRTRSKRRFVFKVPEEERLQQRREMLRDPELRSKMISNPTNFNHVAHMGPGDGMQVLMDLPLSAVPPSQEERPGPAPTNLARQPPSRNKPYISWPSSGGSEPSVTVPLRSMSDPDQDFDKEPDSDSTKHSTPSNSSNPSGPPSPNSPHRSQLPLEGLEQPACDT

[16] = target: Receptor-interacting serine/threonine-protein kinase 2 (Homo sapiens) (UniProt O43353); test: Binding affinity to wild-type human partial length RIPK2 (M1 to K310 residues) expressed in bacterial expression system assessed as residual binding level at 1 uM by Kinomescan method relative to control
Receptor-interacting serine/threonine-protein kinase 2 (Homo sapiens), sequence (O43353 whole entry, the tested form may be a part): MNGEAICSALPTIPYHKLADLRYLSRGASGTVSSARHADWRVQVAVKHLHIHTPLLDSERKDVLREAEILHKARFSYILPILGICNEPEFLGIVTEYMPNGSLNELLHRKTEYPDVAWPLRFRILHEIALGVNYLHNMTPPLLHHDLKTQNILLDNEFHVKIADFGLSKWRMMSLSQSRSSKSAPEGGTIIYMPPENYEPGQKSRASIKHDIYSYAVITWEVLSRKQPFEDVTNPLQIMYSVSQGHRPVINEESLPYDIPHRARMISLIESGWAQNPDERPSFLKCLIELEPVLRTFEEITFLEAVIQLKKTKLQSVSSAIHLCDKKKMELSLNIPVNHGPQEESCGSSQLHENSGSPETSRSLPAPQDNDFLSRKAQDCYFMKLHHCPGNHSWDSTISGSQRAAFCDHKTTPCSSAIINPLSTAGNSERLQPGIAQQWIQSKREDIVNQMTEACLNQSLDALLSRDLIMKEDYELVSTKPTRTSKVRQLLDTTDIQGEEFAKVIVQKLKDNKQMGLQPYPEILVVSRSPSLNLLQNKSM

EOL1 = test: Antiproliferative activity against human EOL-1 cells after 72 hrs by CellTiter-Glo or CCK-8 assay; assay type: functional; settings: EOL1, 72 h
Procedure, shortened: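 Cells in RPMI 1640 with 10% FBS at 37 °C, 5% CO2, seeded at 1–3 × 10^4 cells/mL with serial compound dilutions for 72 h. Viability read by CellTiter-Glo luminescence or CCK-8 absorbance (450/655 nm), normalized to DMSO control.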

[17] = target: Platelet-derived growth factor receptor alpha (Homo sapiens, UniProt P16234); test: Inhibition of PDGFRalpha autophosphorylation at Y1018 residue in human EOL-1 cells up to 300 nM after 2 hrs by Western blot analysis; assay type: cell-based
Platelet-derived growth factor receptor alpha, sequence (P16234 whole entry): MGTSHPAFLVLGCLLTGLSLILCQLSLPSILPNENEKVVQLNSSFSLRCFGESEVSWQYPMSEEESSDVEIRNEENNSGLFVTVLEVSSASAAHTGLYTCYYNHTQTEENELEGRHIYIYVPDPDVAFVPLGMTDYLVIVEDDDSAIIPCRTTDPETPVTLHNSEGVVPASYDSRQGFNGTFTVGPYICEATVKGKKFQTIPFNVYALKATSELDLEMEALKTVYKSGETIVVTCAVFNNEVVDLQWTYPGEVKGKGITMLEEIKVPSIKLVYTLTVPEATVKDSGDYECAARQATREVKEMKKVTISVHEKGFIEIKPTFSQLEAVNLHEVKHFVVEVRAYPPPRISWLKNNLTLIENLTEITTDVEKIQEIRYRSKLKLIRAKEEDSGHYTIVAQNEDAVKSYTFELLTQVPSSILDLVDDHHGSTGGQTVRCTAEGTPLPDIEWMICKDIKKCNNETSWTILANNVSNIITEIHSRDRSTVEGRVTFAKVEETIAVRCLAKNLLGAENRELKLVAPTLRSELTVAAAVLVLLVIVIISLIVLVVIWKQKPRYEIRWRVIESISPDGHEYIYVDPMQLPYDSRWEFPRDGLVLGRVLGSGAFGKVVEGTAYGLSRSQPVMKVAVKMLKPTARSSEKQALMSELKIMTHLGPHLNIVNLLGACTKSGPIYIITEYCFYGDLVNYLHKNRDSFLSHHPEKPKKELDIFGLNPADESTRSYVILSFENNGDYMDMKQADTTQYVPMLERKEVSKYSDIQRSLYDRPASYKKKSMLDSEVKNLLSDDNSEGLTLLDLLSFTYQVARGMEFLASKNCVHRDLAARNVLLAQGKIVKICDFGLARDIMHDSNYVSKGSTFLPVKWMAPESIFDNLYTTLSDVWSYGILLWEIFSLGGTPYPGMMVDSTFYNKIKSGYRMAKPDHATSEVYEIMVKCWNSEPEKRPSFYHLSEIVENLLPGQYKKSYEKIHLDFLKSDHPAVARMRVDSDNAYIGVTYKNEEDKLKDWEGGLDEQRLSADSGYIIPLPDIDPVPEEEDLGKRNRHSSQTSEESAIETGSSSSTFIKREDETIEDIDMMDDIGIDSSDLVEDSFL

Calcium/calmodulin-dependent protein kinase type 1G (Homo sapiens), sequence (Q96NX5 whole entry, the tested form may be a part): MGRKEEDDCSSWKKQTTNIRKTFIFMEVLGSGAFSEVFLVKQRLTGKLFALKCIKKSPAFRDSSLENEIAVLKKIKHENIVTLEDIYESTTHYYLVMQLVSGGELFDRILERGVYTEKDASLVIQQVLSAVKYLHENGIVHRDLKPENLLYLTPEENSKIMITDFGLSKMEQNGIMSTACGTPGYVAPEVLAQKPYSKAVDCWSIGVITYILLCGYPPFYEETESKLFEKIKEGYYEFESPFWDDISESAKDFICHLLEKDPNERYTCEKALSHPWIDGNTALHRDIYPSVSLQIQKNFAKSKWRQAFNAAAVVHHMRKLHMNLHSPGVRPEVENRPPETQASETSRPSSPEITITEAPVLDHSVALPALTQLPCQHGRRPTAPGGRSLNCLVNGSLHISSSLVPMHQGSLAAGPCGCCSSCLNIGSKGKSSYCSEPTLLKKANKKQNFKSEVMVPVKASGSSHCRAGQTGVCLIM

Cc1ccc(NC(=O)c2ccc(CN(CCN(C)C)C(=O)c3cccnc3)cc2)cc1Nc1nccc(-c2cccnc2)n1
Activity [1]: 100% | Activity [2]: 82% | Activity [3]: 75% | RatioGI50 (Homo sapiens): 85 | Activity [4]: 88% | IC50 [5]: 6.11 µM | Activity [6]: 95% | Activity [7]: 86% | Activity [8]: 100% | Activity [9]: 87% | Activity [10]: 86% | Activity [11]: 100% | Activity [12]: 99% | Activity [13]: 100% | Activity [14]: 100% | Activity [15]: 99% | Activity [16]: 93% | GI50 (EOL1): < 1 nM | inhibition [17]: Active
